# Assay results of several laboratories.
# Lines come from different studies, so protocols differ.
# Target: Myosin light chain kinase (MYLK3, Homo sapiens, UniProt Q32MK0)
# Residues used in one study (Q32MK0 1-819): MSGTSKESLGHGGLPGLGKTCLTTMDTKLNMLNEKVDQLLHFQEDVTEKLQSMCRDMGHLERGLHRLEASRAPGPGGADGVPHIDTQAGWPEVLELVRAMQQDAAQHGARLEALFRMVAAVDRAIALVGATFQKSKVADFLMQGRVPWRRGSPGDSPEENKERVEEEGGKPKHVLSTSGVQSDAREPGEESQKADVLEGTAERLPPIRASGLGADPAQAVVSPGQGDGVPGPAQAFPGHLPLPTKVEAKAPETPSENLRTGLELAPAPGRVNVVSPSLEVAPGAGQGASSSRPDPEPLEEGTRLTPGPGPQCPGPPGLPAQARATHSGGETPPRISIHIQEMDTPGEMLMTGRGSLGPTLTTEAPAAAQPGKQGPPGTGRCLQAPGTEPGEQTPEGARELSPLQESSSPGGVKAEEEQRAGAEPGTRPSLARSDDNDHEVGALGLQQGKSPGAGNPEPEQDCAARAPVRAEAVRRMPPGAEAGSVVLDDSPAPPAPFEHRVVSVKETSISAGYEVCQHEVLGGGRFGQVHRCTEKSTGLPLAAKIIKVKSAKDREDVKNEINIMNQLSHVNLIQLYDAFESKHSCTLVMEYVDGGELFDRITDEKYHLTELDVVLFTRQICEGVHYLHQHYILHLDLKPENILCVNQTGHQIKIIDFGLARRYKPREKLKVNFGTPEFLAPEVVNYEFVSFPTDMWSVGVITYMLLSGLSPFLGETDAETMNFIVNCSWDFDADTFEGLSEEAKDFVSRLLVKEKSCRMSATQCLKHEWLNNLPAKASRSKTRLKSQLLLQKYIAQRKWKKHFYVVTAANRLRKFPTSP
SMILES,read-out,mode,technique,concentration,endpoint,result
Cn1cncc1[C@](O)(COc1ccc(C#N)cc1-c1ccc(OC(F)(F)F)cc1)c1ccc(C#N)cc1,cell-free assay,,competition with immobilised ligand,1 µM,remaining binding,100%
Cc1nn(C)cc1-c1nc2c(N3CCN(Cc4ccc(Cl)cc4)CC3)c(Cl)cnc2[nH]1,binding,,competition with immobilised ligand,1 µM,remaining binding,100%
COc1cc(Nc2ncc(F)c(Nc3ccc4c(n3)NC(=O)C(C)(C)O4)n2)cc(OC)c1OC,binding,,competition with immobilised ligand,10 µM,inhibition,30%
COc1ncccc1-c1cnn2ccc(N3CCN(C(=O)OC(C)C)CC3)nc12,binding,,competition with immobilised ligand,1 µM,remaining binding,100%
Cn1cc(-c2cccc(N3CCc4c(sc5c4CC(C)(C)C5)C3=O)c2CO)cc(Nc2ccncn2)c1=O,enzyme activity,inhibitor,,1 µM,inhibition,-8%
Nc1ncc(-c2nc(N3CCOCC3)nc(N3CCOCC3)n2)c(C(F)F)n1,binding,,competition with immobilised ligand,10 µM,remaining binding,84%
Cn1cc(-c2cc(F)cc(N3CCn4c(cc5c4CCCC5)C3=O)c2CO)cc(Nc2ccc(N3CCN(C4COC4)CC3)cn2)c1=O,enzyme activity,inhibitor,,0.1 µM,inhibition,-5%
N#CC1(c2ccccn2)CCN(Cc2cc(C(=O)O)c(=O)n3ccccc23)CC1,cell-free assay,,competition with immobilised ligand,1 µM,remaining binding,87%
